Assay results: ChEMBL document CHEMBL3045256, “Design, synthesis, structure, and acaricidal/insecticidal activity of novel spirocyclic tetronic acid derivatives containing an oxalyl moiety” (2011)

Experiments:
Format in all cases: functional
Tetranychus cinnabarinus [1] = assay: Acaricidal activity against eggs of Tetranychus cinnabarinus (carmine spider mite) in sieva bean leaves assessed as mortality at 5 mg/kg at 25 +/-1 degC treated for 3 secs measured after 4 days; details: 96 h
Mythimna separata [2] = assay: Stomach toxicity against fourth-instar larval stage of Mythimna separata (Oriental armyworm) in compound-pretreated corn leaves assessed as mortality at 600 mg/kg at 25 +/-1 degC after 4 days
Summary of the method: (§1)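 Foliar application to oriental armyworm. Single corn leaves were laid on moistened filter paper in Petri dishes. Bioassays were run at 25 ± 1 °C.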

Tetranychus cinnabarinus [3] = assay: Acaricidal activity against larvae of Tetranychus cinnabarinus (carmine spider mite) in sieva bean leaves assessed as mortality at 10 mg/kg at 25 +/-1 degC treated for 3 secs measured after 4 days; details: 96 h
Tetranychus cinnabarinus [4] = assay: Acaricidal activity against larvae of Tetranychus cinnabarinus (carmine spider mite) in sieva bean leaves assessed as mortality at 5 mg/kg at 25 +/-1 degC treated for 3 secs measured after 4 days; details: 96 h
Helicoverpa armigera = assay: Stomach toxicity against third-instar larval stage of Helicoverpa armigerain compound-pretreated corn leaves assessed as mortality at 600 mg/kg at 25 +/-1 degC after 4 days by leaf-dip method
Summary of the method: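 Leaf-dip assay on cotton bollworm. Corn leaves were dipped in test solution and air-dried. The treated pieces were placed individually into 24-hole boxes. Run at 25 ± 1 °C.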

Ostrinia nubilalis = assay: Stomach toxicity against third-instar larval stage of Ostrinia nubilalis (European corn borer) in corn leaves assessed as mortality at 600 mg/kg at 25 +/-1 degC treated for 3-5 secs before larval infestation after 4 days by leaf-dip method; details: 96 h
Summary of the method: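 Corn leaf disks (about 5 cm) were dipped for 3–5 s and air-dried. Each disk was placed in a 7 cm glass vessel with 10 third-instar corn borer larvae. Percentage mortality was scored 4 days after treatment. Controls were acetone-treated leaves. Run at 25 ± 1 °C.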

Tetranychus cinnabarinus [5] = assay: Acaricidal activity against eggs of Tetranychus cinnabarinus (carmine spider mite) in sieva bean leaves assessed as mortality at 1 mg/kg at 25 +/-1 degC treated for 3 secs measured after 4 days; details: 96 h
Tetranychus cinnabarinus [6] = assay: Acaricidal activity against eggs of Tetranychus cinnabarinus (carmine spider mite) in sieva bean leaves assessed as mortality at 0.5 mg/kg at 25 +/-1 degC treated for 3 secs measured after 4 days; details: 96 h
Tetranychus cinnabarinus [7] = assay: Acaricidal activity against eggs of Tetranychus cinnabarinus (carmine spider mite) in sieva bean leaves assessed as mortality at 2.5 mg/kg at 25 +/-1 degC treated for 3 secs measured after 4 days; details: 96 h
Mythimna separata [8] = assay: Stomach toxicity against fourth-instar larval stage of Mythimna separata (Oriental armyworm) in compound-pretreated corn leaves assessed as mortality at 50 mg/kg at 25 +/-1 degC after 4 days; summary of the method: as §1
Tetranychus cinnabarinus [9] = assay: Acaricidal activity against larvae of Tetranychus cinnabarinus (carmine spider mite) in sieva bean leaves assessed as mortality at 0.5 mg/kg at 25 +/-1 degC treated for 3 secs measured after 4 days; details: 96 h
Tetranychus cinnabarinus [10] = assay: Acaricidal activity against larvae of Tetranychus cinnabarinus (carmine spider mite) in sieva bean leaves assessed as mortality at 1 mg/kg at 25 +/-1 degC treated for 3 secs measured after 4 days; details: 96 h
Mythimna separata [11] = assay: Stomach toxicity against fourth-instar larval stage of Mythimna separata (Oriental armyworm) in compound-pretreated corn leaves assessed as mortality at 100 mg/kg at 25 +/-1 degC after 4 days; summary of the method: as §1
Plutella xylostella = assay: Stomach toxicity against third-instar larval stage of Plutella xylostella (diamondback moth) in cabbage leaves assessed as mortality at 200 mg/kg at 25 +/-1 degC treated for 3 secs before larval infestation after 4 days by leaf-dip method; details: 96 h
Summary of the method: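 Cabbage leaf disks (6 cm × 2 cm) were dipped in test solution for 3 s and air-dried. Each disk was placed in a glass tube and given seven third-instar diamondback moth larvae. Percentage mortality was scored after 4 days. Controls were water and dimethylformamide. Each treatment was done three times at 25 ± 1 °C.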

Tetranychus cinnabarinus [12] = assay: Acaricidal activity against larvae of Tetranychus cinnabarinus (carmine spider mite) in sieva bean leaves assessed as mortality at 2.5 mg/kg at 25 +/-1 degC treated for 3 secs measured after 4 days; details: 96 h
Tetranychus cinnabarinus [13] = assay: Acaricidal activity against eggs of Tetranychus cinnabarinus (carmine spider mite) in sieva bean leaves assessed as mortality at 0.25 mg/kg at 25 +/-1 degC treated for 3 secs measured after 4 days; details: 96 h
Tetranychus cinnabarinus [14] = assay: Toxicity ratio of spiromesifen LC50 to compound LC50 for eggs of Tetranychus cinnabarinus (carmine spider mite) treated for 3 secs measured after 4 days
Tetranychus cinnabarinus [15] = assay: Acaricidal activity against eggs of Tetranychus cinnabarinus (carmine spider mite) in sieva bean leaves assessed as mortality at 25 +/-1 degC treated for 3 secs measured after 4 days
Tetranychus cinnabarinus [16] = assay: Ratio of mortality against eggs of Tetranychus cinnabarinus (carmine spider mite) to mortality against larvae of carmine spider mite
Tetranychus cinnabarinus [17] = assay: Acaricidal activity against eggs of Tetranychus cinnabarinus (carmine spider mite) in sieva bean leaves assessed as mortality at 0.05 mg/kg at 25 +/-1 degC treated for 3 secs measured after 4 days; details: 96 h
Tetranychus cinnabarinus [18] = assay: Acaricidal activity against eggs of Tetranychus cinnabarinus (carmine spider mite) in sieva bean leaves assessed as mortality at 0.1 mg/kg at 25 +/-1 degC treated for 3 secs measured after 4 days; details: 96 h

Compound	mortality at 5 mg/kg (Tetranychus cinnabarinus [1])	mortality at 600 mg/kg (Mythimna separata [2])	mortality at 10 mg/kg (Tetranychus cinnabarinus [3])	mortality at 5 mg/kg (Tetranychus cinnabarinus [4])	mortality at 600 mg/kg (Helicoverpa armigera)	mortality at 600 mg/kg (Ostrinia nubilalis)	mortality at 1 mg/kg (Tetranychus cinnabarinus [5])	mortality at 0.5 mg/kg (Tetranychus cinnabarinus [6])	mortality at 2.5 mg/kg (Tetranychus cinnabarinus [7])	mortality at 0.5 mg/kg (Tetranychus cinnabarinus [9])	mortality at 1 mg/kg (Tetranychus cinnabarinus [10])	mortality at 200 mg/kg (Plutella xylostella)	mortality at 2.5 mg/kg (Tetranychus cinnabarinus [12])	mortality at 0.25 mg/kg (Tetranychus cinnabarinus [13])	further results
C#CCOC(=O)C(=O)OC1=C(c2c(C)cc(C)cc2C)C(=O)OC12CCCC2	30%	50%	30%	0%	20%	70%									
Cc1cc(C)c(C2=C(OC(=O)C(=O)Oc3ccccc3)C3(CCCC3)OC2=O)c(C)c1	100%		100%	90%	20%	60%	70%	50%	100%	20%	50%	60%	80%		mortality at 50 mg/kg (Mythimna separata [8]): 0%; mortality at 100 mg/kg (Mythimna separata [11]): 100%
Cc1cc(C)c(C2=C(OC(=O)C(=O)Oc3ccc(Cl)cc3)C3(CCCC3)OC2=O)c(C)c1	100%	70%	100%	90%	30%	50%	90%	80%	100%	0%	60%		70%	60%	
Cc1cc(C)c(C2=C(OC(=O)C(=O)Oc3ccc(C(C)(C)C)cc3)C3(CCCC3)OC2=O)c(C)c1	90%	80%	100%	90%	10%	10%	50%		70%	40%	60%		90%		
CCN(CC)C(=O)C(=O)OC1=C(c2c(C)cc(C)cc2C)C(=O)OC12CCCC2	100%		100%	100%	20%	30%	60%	0%	100%		70%	85%	90%		mortality at 50 mg/kg (Mythimna separata [8]): 40%; mortality at 100 mg/kg (Mythimna separata [11]): 100%
Cc1cc(C)c(C2=C(OC(=O)C(=O)N(C(C)C)C(C)C)C3(CCCC3)OC2=O)c(C)c1	100%	50%	100%	80%	40%	80%	100%	100%	100%				40%	80%	RatioLC50 (Tetranychus cinnabarinus [14]): 1.4; LC50 (Tetranychus cinnabarinus [15]): 0.1147 mg/kg; Ratio (Tetranychus cinnabarinus [16]): 25; mortality at 0.05 mg/kg (Tetranychus cinnabarinus [17]): 10%; mortality at 0.1 mg/kg (Tetranychus cinnabarinus [18]): 40%
Cc1cc(C)c(C2=C(OC(=O)C(=O)N3CCCCC3)C3(CCCC3)OC2=O)c(C)c1	100%	40%	100%	90%	30%	40%	100%	100%	100%				70%	100%	RatioLC50 (Tetranychus cinnabarinus [14]): 2.3; LC50 (Tetranychus cinnabarinus [15]): 0.0675 mg/kg; Ratio (Tetranychus cinnabarinus [16]): 25; mortality at 0.05 mg/kg (Tetranychus cinnabarinus [17]): 30%; mortality at 0.1 mg/kg (Tetranychus cinnabarinus [18]): 60%
Cc1cc(C)c(C2=C(OC(=O)C(=O)N3CCCC3)C3(CCCC3)OC2=O)c(C)c1	70%	40%	40%	0%	30%	30%			30%						
Cc1cc(C)c(C2=C(OC(=O)C(=O)N(C)c3ccccc3)C3(CCCC3)OC2=O)c(C)c1	100%	80%	80%	70%	50%	30%	100%	100%	100%		0%	70%	40%	50%	
CCN(C(=O)C(=O)OC1=C(c2c(C)cc(C)cc2C)C(=O)OC12CCCC2)c1ccccc1	100%	40%	100%	100%	40%	40%	90%	50%	100%	60%	80%		90%	30%	
CCN(C(=O)C(=O)OC1=C(c2c(C)cc(C)cc2C)C(=O)OC12CCCC2)c1ccc(C)cc1C	100%	30%	100%	100%	20%	20%	70%	30%	90%	20%	60%		90%		
CCN(C(=O)C(=O)OC1=C(c2c(C)cc(C)cc2C)C(=O)OC12CCCC2)c1ccc(Br)cc1	100%	80%	100%	100%	30%	40%	90%	60%	100%	50%	90%		100%	40%	
CCN(C(=O)C(=O)OC1=C(c2c(C)cc(C)cc2C)C(=O)OC12CCCC2)c1ccc(C(F)(F)F)cc1	100%	50%	100%	100%	10%	30%	90%	80%	90%	40%	50%		80%	60%	
CCOC(=O)C(=O)OC1=C(c2c(C)cc(C)cc2C)C(=O)OC12CCCC2	20%	80%	50%	0%	10%	20%						70%			
Cc1cc(C)c(C2=C(OC(=O)CC(C)(C)C)C3(CCCC3)OC2=O)c(C)c1 [SPIROMESIFEN]	100%		100%	100%	50%	60%	90%	90%	100%	90%	90%	70%	100%	60%	RatioLC50 (Tetranychus cinnabarinus [14]): 1; LC50 (Tetranychus cinnabarinus [15]): 0.1567 mg/kg; mortality at 50 mg/kg (Mythimna separata [8]): 60%; mortality at 100 mg/kg (Mythimna separata [11]): 100%; mortality at 0.05 mg/kg (Tetranychus cinnabarinus [17]): 0%; mortality at 0.1 mg/kg (Tetranychus cinnabarinus [18]): 20%
